One may read the IC50 as the concentration that gives 50% inhibition. Read a low IC50 as inhibition by little substance.

The test system of one test is BaF3. The test can be described thus: Antiproliferative activity against mouse BAF3 cell line transformed with TEL-FGFR3 construct after 48 hrs by luciferase bioluminescent assay. The class given is functional, cell-based. Particulars: BaF3, 48 h. A digest of the protocol: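 IL-3-independent BaF3 or BaF3 Tel-TK cells were grown in RPMI-1640 with 10% FBS and seeded at 4250 cells/well in 384-well plates. Compound serially diluted in DMSO was pin-transferred, followed by 48 h at 37 °C, 5% CO2. Viability was read by Bright-Glo luciferase luminescence.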

For the next test, the target named is Cytochrome P450 2C19 (Homo sapiens, UniProt P33261). Kind of test: Inhibition of CYP2C19 using CEC as substrate. Type of test: ADME. A digest of the protocol:
(§1)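 Human CYP450 inhibition was measured with isoform-specific fluorogenic probe substrates: CEC for 1A2 and 2C19, MFC for 2C9, AMMC for 2D6. Incubation was at 37 °C with an NADPH-regenerating system in 384-well format. Metabolite was quantified by fluorescence, and IC50 was obtained by curve fitting.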

Test [1] has as its target T1, Cytochrome P450 3A4 (Homo sapiens, UniProt P08684). Kind of test: Inhibition of CYP3A4 using BFC as substrate.
In test [2] the target is T1, Cytochrome P450 3A4. Kind of test: Inhibition of CYP3A4 using DBF as substrate.
In a further test the target is Cytochrome P450 2C9 (Homo sapiens, UniProt P11712). Kind of test: Inhibition of CYP2C9 using MFC as substrate. Type of test: ADME. In short, it runs like this: as §1
Sequence of Cytochrome P450 2C9 (P11712 whole entry): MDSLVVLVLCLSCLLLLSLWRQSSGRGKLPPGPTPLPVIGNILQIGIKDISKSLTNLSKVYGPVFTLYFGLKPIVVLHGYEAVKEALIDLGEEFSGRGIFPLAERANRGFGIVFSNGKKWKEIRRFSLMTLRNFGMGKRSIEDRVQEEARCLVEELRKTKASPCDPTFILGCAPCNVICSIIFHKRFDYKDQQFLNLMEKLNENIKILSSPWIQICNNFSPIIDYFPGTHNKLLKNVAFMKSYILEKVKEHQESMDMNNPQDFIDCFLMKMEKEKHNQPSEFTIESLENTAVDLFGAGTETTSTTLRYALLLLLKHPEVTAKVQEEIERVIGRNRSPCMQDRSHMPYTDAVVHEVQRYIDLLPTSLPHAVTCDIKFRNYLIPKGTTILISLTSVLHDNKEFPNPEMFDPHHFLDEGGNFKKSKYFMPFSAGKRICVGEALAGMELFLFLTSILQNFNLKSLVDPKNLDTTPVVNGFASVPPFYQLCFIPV
The next test deals with Cytochrome P450 2D6 (Homo sapiens, UniProt P10635). Kind of test: Inhibition of CYP2D6 using AMMC as substrate. Type of test: ADME. In short, it runs like this: as §1
Sequence of Cytochrome P450 2D6 (P10635 whole entry): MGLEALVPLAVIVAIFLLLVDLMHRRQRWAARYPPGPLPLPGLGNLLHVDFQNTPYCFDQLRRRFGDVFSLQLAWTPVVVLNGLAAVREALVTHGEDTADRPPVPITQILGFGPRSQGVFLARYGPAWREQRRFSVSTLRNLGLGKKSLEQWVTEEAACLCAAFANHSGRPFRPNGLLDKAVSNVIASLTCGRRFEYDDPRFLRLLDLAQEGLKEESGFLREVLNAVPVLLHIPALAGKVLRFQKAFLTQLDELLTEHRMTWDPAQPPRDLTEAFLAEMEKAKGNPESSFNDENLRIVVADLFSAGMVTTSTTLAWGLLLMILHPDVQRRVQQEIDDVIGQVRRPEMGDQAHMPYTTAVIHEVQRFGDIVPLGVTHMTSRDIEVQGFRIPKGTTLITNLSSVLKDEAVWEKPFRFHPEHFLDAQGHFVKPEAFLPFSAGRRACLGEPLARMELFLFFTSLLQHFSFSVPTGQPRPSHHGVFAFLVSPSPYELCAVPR
For another test, the target named is T2, Cytochrome P450 1A2 (Homo sapiens, UniProt P05177).
T2 sequence (P05177 whole entry): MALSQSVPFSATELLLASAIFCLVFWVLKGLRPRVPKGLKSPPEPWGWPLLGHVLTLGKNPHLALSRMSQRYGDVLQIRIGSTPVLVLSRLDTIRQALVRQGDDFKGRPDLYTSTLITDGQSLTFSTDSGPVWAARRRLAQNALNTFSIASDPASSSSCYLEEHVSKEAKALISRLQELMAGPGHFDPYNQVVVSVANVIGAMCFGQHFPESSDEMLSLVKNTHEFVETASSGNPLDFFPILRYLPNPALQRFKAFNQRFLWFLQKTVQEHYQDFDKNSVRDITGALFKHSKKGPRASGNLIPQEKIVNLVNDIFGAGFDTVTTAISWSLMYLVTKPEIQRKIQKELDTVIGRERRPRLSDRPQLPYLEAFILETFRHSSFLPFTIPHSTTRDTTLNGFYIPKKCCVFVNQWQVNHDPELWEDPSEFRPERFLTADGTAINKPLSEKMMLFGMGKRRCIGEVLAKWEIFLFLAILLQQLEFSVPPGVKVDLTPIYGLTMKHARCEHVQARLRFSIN
Kind of test: Inhibition of CYP1A2 using CEC as substrate. The class given is ADME. A digest of the protocol: as §1

Sequence of Cytochrome P450 2C19 (P33261 whole entry, canonical isoform): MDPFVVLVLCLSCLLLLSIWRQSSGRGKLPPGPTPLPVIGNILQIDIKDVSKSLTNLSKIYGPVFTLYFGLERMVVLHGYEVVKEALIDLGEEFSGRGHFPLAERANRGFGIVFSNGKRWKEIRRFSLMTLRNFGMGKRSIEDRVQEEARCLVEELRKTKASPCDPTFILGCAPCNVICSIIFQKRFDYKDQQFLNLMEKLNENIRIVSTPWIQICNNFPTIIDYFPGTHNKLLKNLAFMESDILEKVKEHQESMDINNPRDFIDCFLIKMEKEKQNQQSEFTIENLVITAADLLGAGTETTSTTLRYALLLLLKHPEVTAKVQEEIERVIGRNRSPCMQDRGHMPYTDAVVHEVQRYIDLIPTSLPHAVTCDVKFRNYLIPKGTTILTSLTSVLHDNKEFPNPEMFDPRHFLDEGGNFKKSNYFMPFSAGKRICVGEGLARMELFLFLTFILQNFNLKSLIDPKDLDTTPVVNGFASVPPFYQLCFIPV
T1 sequence (P08684 whole entry): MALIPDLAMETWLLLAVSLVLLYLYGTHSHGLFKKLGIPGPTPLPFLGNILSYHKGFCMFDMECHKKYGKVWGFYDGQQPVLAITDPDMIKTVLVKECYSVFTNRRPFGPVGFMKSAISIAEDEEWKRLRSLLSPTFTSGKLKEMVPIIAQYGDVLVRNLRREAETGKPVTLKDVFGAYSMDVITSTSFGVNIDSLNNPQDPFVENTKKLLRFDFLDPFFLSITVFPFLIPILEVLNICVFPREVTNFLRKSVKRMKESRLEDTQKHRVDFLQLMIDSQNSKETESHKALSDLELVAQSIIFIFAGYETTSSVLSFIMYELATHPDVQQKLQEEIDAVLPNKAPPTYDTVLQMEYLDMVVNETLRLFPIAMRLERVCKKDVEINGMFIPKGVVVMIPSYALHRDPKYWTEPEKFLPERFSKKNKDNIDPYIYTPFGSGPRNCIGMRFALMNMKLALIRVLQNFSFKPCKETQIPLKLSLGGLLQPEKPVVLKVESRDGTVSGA

In the test on BaF3, `COc1ccc(Cl)c(NC(=O)Nc2cc(Nc3ccc(N4CCN(C)CC4)cc3)ncn2)c1` came in with a half-maximal inhibitory concentration (IC50) of 2220 nM.

Regarding `COc1cc(NC(=O)Nc2cc(Nc3ccc(N4CCN(C)CC4)cc3)ncn2)c(Cl)c(OC)c1`, 832 nM corresponded to half-maximal inhibition in the test on BaF3 (IC50).

Consider `CCN(C(=O)Nc1cc(OC)cc(OC)c1Cl)c1cc(Nc2ccc(N3CCN(C)CC3)cc2)ncn1`, for which, in the test with BaF3, inhibition was half-maximal at 750 nM (IC50).

As for `COc1cc(OC)c(Cl)c(NC(=O)N(C)c2cc(Nc3cccc(CN4CCN(C)CC4)c3)ncn2)c1Cl`, the 50% inhibitory concentration (IC50) is 300 nM on Cytochrome P450 2C19; 14 nM in the test on BaF3; 500 nM against Cytochrome P450 3A4 [1]; greater than 10000 nM against Cytochrome P450 3A4 [2]; greater than 10000 nM against Cytochrome P450 2C9; greater than 10000 nM against Cytochrome P450 2D6. This compound displayed an IC50 against Cytochrome P450 1A2 of 7000 nM.

As for `COc1ccc(Cl)c(NC(=O)N(C)c2cc(Nc3ccc(N4CCN(C)CC4)cc3)ncn2)c1Cl`, the 50% inhibitory concentration (IC50) in the test on BaF3 is 118 nM.

On to `COc1ccc(Cl)c(NC(=O)Nc2cc(Nc3ccc(N4CCN(C)CC4)cc3)ncn2)c1Cl`, for which the IC50 in the test with BaF3 worked out at 126 nM.

Take `COc1cc(OC)c(Cl)c(NC(=O)N(C)c2cc(Nc3cccc(N4CCN(C)CC4)c3)ncn2)c1Cl`: the IC50 against Cytochrome P450 2C19 is 900 nM; in the test with BaF3 it was 2 nM; against Cytochrome P450 3A4 [1] it was 1100 nM; at Cytochrome P450 3A4 [2], greater than 10000 nM; against Cytochrome P450 2C9, 1700 nM; against Cytochrome P450 2D6, greater than 10000 nM. The same compound registered a 50% inhibitory concentration (IC50) at Cytochrome P450 1A2 greater than 10000 nM.

Turning to `COc1cc(OC)c(Cl)c(NC(=O)N(C)c2cc(Nc3ccc(CCCN(C)C)cc3)ncn2)c1Cl`, the IC50 is 3600 nM at Cytochrome P450 2C19; 27 nM in the test on BaF3; 1000 nM against Cytochrome P450 3A4 [1]; greater than 10000 nM against Cytochrome P450 3A4 [2]; greater than 10000 nM on Cytochrome P450 2C9; greater than 10000 nM at Cytochrome P450 2D6. The compound also had an IC50 against Cytochrome P450 1A2 greater than 10000 nM.

With `CCN1CCC(c2ccc(Nc3cc(N(C)C(=O)Nc4c(Cl)c(OC)cc(OC)c4Cl)ncn3)cc2)CC1`, the IC50 was 1100 nM against Cytochrome P450 2C19; 14 nM in the test on BaF3; 1200 nM on Cytochrome P450 3A4 [1]; 6000 nM against Cytochrome P450 3A4 [2]; 4000 nM against Cytochrome P450 2C9; greater than 10000 nM at Cytochrome P450 2D6. The IC50 at Cytochrome P450 1A2 is greater than 10000 nM.

For the compound `COc1cc(OC)c(Cl)c(NC(=O)N(C)c2cc(Nc3ccc(OCCN4CCCC4)cc3)ncn2)c1Cl`, the IC50 is greater than 10000 nM at Cytochrome P450 2C19; 28 nM with BaF3; greater than 10000 nM against Cytochrome P450 3A4 [1]; 2500 nM against Cytochrome P450 3A4 [2]; greater than 10000 nM on Cytochrome P450 2C9; greater than 10000 nM against Cytochrome P450 2D6. In addition, the IC50 against Cytochrome P450 1A2 was greater than 10000 nM.

`COc1cc(OC)c(Cl)c(NC(=O)N(C)c2cc(Nc3cccc(CN(C)C)c3)ncn2)c1Cl`: the IC50 was 1400 nM against Cytochrome P450 2C19; 11 nM in the test on BaF3; greater than 10000 nM at Cytochrome P450 2C9; greater than 10000 nM on Cytochrome P450 2D6; greater than 10000 nM against Cytochrome P450 1A2.

As to `COc1cc(NC(=O)N(C)c2cc(Nc3ccc(N4CCN(C)CC4)cc3)ncn2)cc(OC)c1`, in the test with BaF3, 1510 nM corresponded to half-maximal inhibition (IC50).

As to `COc1cc(NC(=O)N(C)c2cc(Nc3ccc(N4CCN(C)CC4)cc3)ncn2)c(Cl)c(OC)c1`, in the test with BaF3, the IC50 amounted to 635 nM.

The values are drawn from ChEMBL document CHEMBL1833940, “Discovery of 3-(2,6-dichloro-3,5-dimethoxy-phenyl)-1-{6-[4-(4-ethyl-piperazin-1-yl)-phenylamino]-pyrimidin-4-yl}-1-methyl-urea (NVP-BGJ398), a potent and selective inhibitor of the fibroblast growth factor receptor family of receptor tyrosine kinase” (J Med Chem, 2011).
